Reference: ChEMBL document CHEMBL1149321, “Synthesis, radiosynthesis, and biological evaluation of carbon-11 and iodine-123 labeled 2beta-carbomethoxy-3beta-[4'-((Z)-2-haloethenyl)phenyl]tropanes: candidate radioligands for in vivo imaging of the serotonin transporter” (J Med Chem, 2004)

Key:
Rattus norvegicus [1] = assay: Distribution in striatum of rat brain after intravenous administration by using [123I]ZIET after 120 min; assay type: ADME, organism-based; details: in vivo, 2 h
Outline: (§1)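 Male Sprague–Dawley rats (200–250 g), fed ad libitum, given ~20 μCi radiotracer iv via tail-vein cannula in 0.2 mL 10% ethanol/saline under ketamine/xylazine im anesthesia. Killed at 5, 30, 60 or 120 min (n = 5; n = 4 at 120 min). Brain regions dissected, weighed, gamma-counted with dose standards, decay-corrected; mean %ID/g ± SE.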

Rattus norvegicus [2] = assay: Distribution in cerebellum of rat brain after intravenous administration by using [123I]ZIET after 120 min; assay type: ADME, organism-based; details: in vivo, 2 h; outline: as §1
Rattus norvegicus [3] = assay: Distribution of the radio labelled compound in hypothalamus of rat brain after intravenous administration in presence of RTI-113 after 60 min; assay type: ADME, organism-based; details: in vivo, 1 h
Outline: (§2)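 Male Sprague–Dawley rats (200–250 g) under ketamine/xylazine anaesthesia with tail-vein cannulas. Blocker or none given 15 min before ~20 μCi [123I] tracer iv in 0.2 mL 10% ethanol/saline; blocker dose 4 mg/kg.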

Rattus norvegicus [4] = assay: Distribution in rest of rat brain after intravenous administration by using [123I]ZIET after 60 min; assay type: ADME, organism-based; details: in vivo, 1 h; outline: as §1
Rattus norvegicus [5] = assay: Distribution in hypothalamus of rat brain after intravenous administration by using [123I]ZIET after 5 min; assay type: ADME, organism-based; details: in vivo; outline: as §1
Rattus norvegicus [6] = assay: Distribution of the radio labelled compound in hippocampus of rat brain after intravenous administration in presence of RTI-113 after 60 min; assay type: ADME, organism-based; details: in vivo, 1 h; outline: as §2
Rattus norvegicus [7] = assay: Distribution of the radio labelled compound in rest of rat brain after intravenous administration in presence of RTI-113 after 60 min; assay type: ADME, organism-based; details: in vivo, 1 h; outline: as §2
[8] = Ratio of radioactivity in frontal cortex of rat brain to that of rat cerebellum after intravenous administration after 60 min; assay type: functional
Outline: (§3)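 Male Sprague–Dawley rats (200–250 g) given ~20 μCi [123I] tracer iv in 0.2 mL 10% ethanol/saline under ketamine/xylazine; killed at 5, 30, 60, 120 min (n = 5; n = 4 at 120 min). Brain regions dissected, gamma counted, decay-corrected to %ID/g; regional uptake divided by cerebellum.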

Rattus norvegicus [9] = assay: Distribution of the radio labelled compound in blood of rat brain after intravenous administration in absence of blocker after 60 min; assay type: ADME, organism-based; details: in vivo, 1 h
Outline: (§4)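 Male Sprague–Dawley rats (200–250 g), ketamine/xylazine anesthesia, tail-vein cannula. Blocker (4 mg/kg) or nothing given 15 min before iv [123I]ZIET in 10% ethanol/saline. Killed 60 min post-tracer.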

Rattus norvegicus [10] = assay: Distribution of the radio labelled compound in brainstem of rat brain after intravenous administration in presence of citalopram after 60 min; assay type: ADME, organism-based; details: in vivo, 1 h; outline: as §4
Rattus norvegicus [11] = assay: Distribution of the radio labelled compound in occipital cortex of rat brain after intravenous administration in presence of reboxetine after 60 min; assay type: ADME, organism-based; details: in vivo, 1 h; outline: as §2
[12] = Ratio of radioactivity in hippocampus of rat brain to that of rat cerebellum after intravenous administration after 120 min; assay type: functional; outline: as §3
Rattus norvegicus [13] = assay: Distribution in brainstem of rat brain after intravenous administration by using [123I]ZIET after 30 min; assay type: ADME, organism-based; details: in vivo, 0.5 h; outline: as §1
Rattus norvegicus [14] = assay: Distribution of the radio labelled compound in blood of rat brain after intravenous administration in presence of RTI-113 after 60 min; assay type: ADME, organism-based; details: in vivo, 1 h; outline: as §4
Rattus norvegicus [15] = assay: Distribution in hypothalamus of rat brain after intravenous administration by using [123I]ZIET after 60 min; assay type: ADME, organism-based; details: in vivo, 1 h; outline: as §1
Rattus norvegicus [16] = assay: Distribution of the radio labelled compound in striatum of rat brain after intravenous administration in presence of reboxetine after 60 min; assay type: ADME, organism-based; details: in vivo, 1 h; outline: as §2
Rattus norvegicus [17] = assay: Distribution in rest of rat brain after intravenous administration by using [123I]ZIET after 5 min; assay type: ADME, organism-based; details: in vivo; outline: as §1
Rattus norvegicus [18] = assay: Distribution of the radio labelled compound in thyroid of rat brain after intravenous administration in absence of blocker after 60 min; assay type: ADME, organism-based, Thyroid gland; details: in vivo, 1 h; outline: as §2
Rattus norvegicus [19] = assay: Distribution in striatum of rat brain after intravenous administration by using [123I]-ZIET after 30 min; assay type: ADME, organism-based; details: in vivo, 0.5 h; outline: as §1
Rattus norvegicus [20] = assay: Distribution in cerebellum of rat brain after intravenous administration by using [123I]ZIET after 5 min; assay type: ADME, organism-based; details: in vivo; outline: as §1
[21] = Ratio of radioactivity in frontal cortex of rat brain to that of rat cerebellum after intravenous administration after 30 min; assay type: functional; outline: as §3
Rattus norvegicus [22] = assay: Distribution of the radio labelled compound in thyroid of rat brain after intravenous administration in presence of RTI-113 after 60 min; assay type: ADME, organism-based, Thyroid gland; details: in vivo, 1 h; outline: as §2
Rattus norvegicus [23] = assay: Distribution in rest of rat brain after intravenous administration by using [123I]ZIET after 120 min; assay type: ADME, organism-based; details: in vivo, 2 h; outline: as §1
[24] = Ratio of radioactivity in rest of rat brain to that of rat cerebellum after intravenous administration after 5 min; assay type: functional; outline: as §3
Rattus norvegicus [25] = assay: Distribution of the radio labelled compound in frontal cortex of rat brain after intravenous administration in presence of reboxetine after 60 min; assay type: ADME, organism-based; details: in vivo, 1 h; outline: as §2
Rattus norvegicus [26] = assay: Distribution in hippocampus of rat brain after intravenous administration by using [123I]ZIET after 5 min; assay type: ADME, organism-based; details: in vivo; outline: as §1
Rattus norvegicus [27] = assay: Distribution in frontal cortex of rat brain after intravenous administration by using [123I]ZIET after 120 min; assay type: ADME, organism-based; details: in vivo, 2 h; outline: as §1
Rattus norvegicus [28] = assay: Distribution in striatum of rat brain after intravenous administration by using [123I]ZIET after 60 min; assay type: ADME, organism-based; details: in vivo, 1 h; outline: as §1
[29] = Ratio of radioactivity in striatum of rat brain to that of rat cerebellum after intravenous administration after 120 min; assay type: functional; outline: as §3
Rattus norvegicus [30] = assay: Distribution of the radio labelled compound in blood of rat brain after intravenous administration in presence of citalopram after 60 min; assay type: ADME, organism-based; details: in vivo, 1 h; outline: as §4
Rattus norvegicus [31] = assay: Distribution of the radio labelled compound in striatum of rat brain after intravenous administration in presence of citalopram after 60 min; assay type: ADME, organism-based; details: in vivo, 1 h; outline: as §2
Rattus norvegicus [32] = assay: Distribution in hypothalamus of rat brain after intravenous administration by using [123I]ZIET after 120 min; assay type: ADME, organism-based; details: in vivo, 2 h; outline: as §1
Rattus norvegicus [33] = assay: Distribution of the radio labelled compound in striatum of rat brain after intravenous administration in presence of RTI-113 after 60 min; assay type: ADME, organism-based; details: in vivo, 1 h; outline: as §2
Rattus norvegicus [34] = assay: Distribution of the radio labelled compound in cerebellum of rat brain after intravenous administration in presence of citalopram after 60 min; assay type: ADME, organism-based; details: in vivo, 1 h; outline: as §2
Rattus norvegicus [35] = assay: Distribution in hippocampus of rat brain after intravenous administration by using [123I]ZIET after 30 min; assay type: ADME, organism-based; details: in vivo, 0.5 h; outline: as §1
[36] = Ratio of radioactivity in occipital cortex of rat brain to that of rat cerebellum after intravenous administration after 30 min; assay type: functional; outline: as §3
Rattus norvegicus [37] = assay: Distribution of the radio labelled compound in hippocampus of rat brain after intravenous administration in absence of blocker after 60 min; assay type: ADME, organism-based; details: in vivo, 1 h; outline: as §2
Rattus norvegicus [38] = assay: Distribution in frontal cortex of rat brain after intravenous administration by using [123I]ZIET after 5 min; assay type: ADME, organism-based; details: in vivo; outline: as §1
Rattus norvegicus [39] = assay: Distribution in frontal cortex of rat brain after intravenous administration by using [123I]ZIET after 60 min; assay type: ADME, organism-based; details: in vivo, 1 h; outline: as §1
Rattus norvegicus [40] = assay: Distribution in thyroid of rat brain after intravenous administration by using [123I]ZIET after 5 min; assay type: ADME, organism-based, Thyroid gland; details: in vivo; outline: as §1
Rattus norvegicus [41] = assay: Distribution of the radio labelled compound in rest of rat brain after intravenous administration in presence of citalopram after 60 min; assay type: ADME, organism-based; details: in vivo, 1 h; outline: as §2
[42] = Ratio of radioactivity in hypothalamus of rat brain to that of rat cerebellum after intravenous administration after 30 min; assay type: functional; outline: as §3
Rattus norvegicus [43] = assay: Distribution in hippocampus of rat brain after intravenous administration by using [123I]ZIET after 60 min; assay type: ADME, organism-based; details: in vivo, 1 h; outline: as §1
Rattus norvegicus [44] = assay: Distribution in brainstem of rat brain after intravenous administration by using [123I]ZIET after 60 min; assay type: ADME, organism-based; details: in vivo, 1 h; outline: as §1

## COC(=O)C1C(c2ccc(/C=C\[123I])cc2)CC2CCC1N2C (centres undefined)
Rattus norvegicus [1]
  Activity: 0.52
Rattus norvegicus [2]
  Activity: 0.14
Rattus norvegicus [3]
  Activity: 0.55
Rattus norvegicus [4]
  Activity: 0.54
Rattus norvegicus [5]
  Activity: 0.36
Rattus norvegicus [6]
  Activity: 0.42
Rattus norvegicus [7]
  Activity: 0.36
[8]
  Ratio: 2.6
Rattus norvegicus [9]
  Activity: 0.22
Rattus norvegicus [10]
  Activity: 0.14
Rattus norvegicus [11]
  Activity: 0.42
[12]
  Ratio: 3.4
Rattus norvegicus [13]
  Activity: 0.65
Rattus norvegicus [14]
  Activity: 0.24
Rattus norvegicus [15]
  Activity: 0.69
Rattus norvegicus [16]
  Activity: 0.45
Rattus norvegicus [17]
  Activity: 0.38
Rattus norvegicus [18]
  Activity: 0.54
Rattus norvegicus [19]
  Activity: 0.76
Rattus norvegicus [20]
  Activity: 0.34
[21]
  Ratio: 2
Rattus norvegicus [22]
  Activity: 1.01
Rattus norvegicus [23]
  Activity: 0.39
[24]
  Ratio: 1.1
Rattus norvegicus [25]
  Activity: 0.47
Rattus norvegicus [26]
  Activity: 0.38
Rattus norvegicus [27]
  Activity: 0.48
Rattus norvegicus [28]
  Activity: 0.71
[29]
  Ratio: 3.7
Rattus norvegicus [30]
  Activity: 0.21
Rattus norvegicus [31]
  Activity: 0.26
Rattus norvegicus [32]
  Activity: 0.6
Rattus norvegicus [33]
  Activity: 0.45
Rattus norvegicus [34]
  Activity: 0.1
Rattus norvegicus [35]
  Activity: 0.72
[36]
  Ratio: 1.8
Rattus norvegicus [37]
  Activity: 0.4
Rattus norvegicus [38]
  Activity: 0.45
Rattus norvegicus [39]
  Activity: 0.71
Rattus norvegicus [40]
  Activity: 0.08
Rattus norvegicus [41]
  Activity: 0.18
[42]
  Ratio: 1.6
Rattus norvegicus [43]
  Activity: 0.63
Rattus norvegicus [44]
  Activity: 0.54
